The source made the active and inactive calls. No cut-off for these calls is given here.
Experiments:
Albumin = Albumin (Homo sapiens, UniProt P02768); assay: Binding affinity to HSA assessed as free fraction by HPLC analysis; type: ADME; details: isolated protein
[1] = Chromatographic hydrophobicity index, log D of the compound at pH 7.4 by HPLC analysis; type: physicochemical; details: buffer
[2] = Apparent permeability in pH 7.4 ammonium acetate buffer incubated for 5 hrs by PAMPA; type: ADME
In short: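 Passive permeability by PAMPA, reported as Papp in 10–6 cm s–1. Values under the limit of quantification were flagged as BLQ. Compound recovery in the assay was also determined.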

[3] = biological target: T1, von Hippel-Lindau disease tumor suppressor/Androgen receptor (Homo sapiens, UniProt P10275+P40337); assay: Protac activity at VHL/androgen receptor in human LNCaP cells assessed as induction of androgen receptor protein degradation at 1 uM incubated for 6 hrs by Western blot analysis relative to control; type: cell-based
Target sequence in this assay (P10275 whole entry, looked up): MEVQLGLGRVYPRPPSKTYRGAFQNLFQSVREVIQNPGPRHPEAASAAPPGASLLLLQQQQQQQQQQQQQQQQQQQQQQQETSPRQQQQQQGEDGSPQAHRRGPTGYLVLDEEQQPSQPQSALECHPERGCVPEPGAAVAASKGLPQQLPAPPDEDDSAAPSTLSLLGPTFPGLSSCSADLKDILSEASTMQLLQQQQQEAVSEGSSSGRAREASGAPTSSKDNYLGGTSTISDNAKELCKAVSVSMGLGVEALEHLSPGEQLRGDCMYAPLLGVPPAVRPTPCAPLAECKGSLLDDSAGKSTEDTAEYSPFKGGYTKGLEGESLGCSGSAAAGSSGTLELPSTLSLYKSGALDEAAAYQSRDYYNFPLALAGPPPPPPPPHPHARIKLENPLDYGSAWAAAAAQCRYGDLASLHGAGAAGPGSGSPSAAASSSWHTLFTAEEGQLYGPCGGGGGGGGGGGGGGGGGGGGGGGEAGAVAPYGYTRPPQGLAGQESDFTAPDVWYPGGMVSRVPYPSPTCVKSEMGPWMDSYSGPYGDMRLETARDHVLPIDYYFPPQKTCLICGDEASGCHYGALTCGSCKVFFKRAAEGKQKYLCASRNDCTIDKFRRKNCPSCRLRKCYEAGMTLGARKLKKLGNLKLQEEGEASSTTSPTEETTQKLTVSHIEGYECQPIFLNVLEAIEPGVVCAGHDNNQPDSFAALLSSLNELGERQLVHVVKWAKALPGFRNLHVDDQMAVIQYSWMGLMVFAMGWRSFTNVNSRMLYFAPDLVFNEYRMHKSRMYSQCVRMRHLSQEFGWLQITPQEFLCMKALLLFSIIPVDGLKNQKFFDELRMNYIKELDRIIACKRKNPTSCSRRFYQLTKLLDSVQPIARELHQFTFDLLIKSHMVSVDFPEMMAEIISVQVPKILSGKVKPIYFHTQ
Target sequence in this assay (P40337 whole entry, looked up): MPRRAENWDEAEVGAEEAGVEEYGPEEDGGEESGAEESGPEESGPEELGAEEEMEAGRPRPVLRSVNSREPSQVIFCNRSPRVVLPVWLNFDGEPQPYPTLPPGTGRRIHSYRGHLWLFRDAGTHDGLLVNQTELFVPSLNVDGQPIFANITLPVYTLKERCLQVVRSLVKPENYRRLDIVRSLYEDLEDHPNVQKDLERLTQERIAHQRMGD

[4] = Apparent permeability from basolateral to apical side in human Caco2 cells at 10 uM incubated for 120 mins; type: ADME, cell-based; details: Caco-2
In short: (§1)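 Polarized Caco-2 cell monolayer, permeability measured in both directions (apical to basolateral and basolateral to apical), reported as Papp in 10–6 cm s–1. Efflux ratio taken as the ratio of the directional permeabilities. Compound recovery also determined.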

[5] = Efflux ratio of apparent permeability across basolateral to apical membrane over apical to basolateral membrane in human Caco2 cells at 10 uM incubated for 120 mins; type: ADME, cell-based; details: Caco-2; in short: as §1
[6] = Apparent permeability from apical to basolateral side in human Caco2 cells at 10 uM incubated for 120 mins; type: ADME, cell-based; details: Caco-2; in short: as §1
[7] = biological target: T1, von Hippel-Lindau disease tumor suppressor/Androgen receptor; assay: Protac activity at VHL/androgen receptor in human LNCaP cells assessed as induction of androgen receptor protein degradation incubated for 6 hrs by Western blot analysis relative to control; type: cell-based
In short: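 LNCaP cells (androgen-dependent human prostate adenocarcinoma) were exposed to a concentration series of PROTAC. AR protein levels were normalized and plotted against PROTAC concentration. DCMAX is the percentage of AR cleared, and DC50 is the concentration clearing half of DCMAX. Data come from at least 5 independent experiments run in triplicate, with ANOVA (Dunnett's) for significance.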
Target sequence in this assay (P10275 whole entry, looked up): as the sequence (P10275 whole entry, looked up) above
Target sequence in this assay (P40337 whole entry, looked up): as the sequence (P40337 whole entry, looked up) above

[8] = biological target: T1, von Hippel-Lindau disease tumor suppressor/Androgen receptor; assay: Protac activity at VHL/androgen receptor in human LNCaP cells assessed as induction of androgen receptor protein degradation incubated for 6 hrs by Western blot analysis; type: cell-based
In short: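 Androgen-dependent LNCaP prostate adenocarcinoma cells treated across a concentration range, then AR protein levels normalized and plotted against concentration. DCMAX is the percentage of AR cleared; DC50 is the concentration giving half of DCMAX. At least 5 independent experiments, each in triplicate. Significance by ANOVA with Dunnett's test.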

Albumin, sequence (P02768 whole entry): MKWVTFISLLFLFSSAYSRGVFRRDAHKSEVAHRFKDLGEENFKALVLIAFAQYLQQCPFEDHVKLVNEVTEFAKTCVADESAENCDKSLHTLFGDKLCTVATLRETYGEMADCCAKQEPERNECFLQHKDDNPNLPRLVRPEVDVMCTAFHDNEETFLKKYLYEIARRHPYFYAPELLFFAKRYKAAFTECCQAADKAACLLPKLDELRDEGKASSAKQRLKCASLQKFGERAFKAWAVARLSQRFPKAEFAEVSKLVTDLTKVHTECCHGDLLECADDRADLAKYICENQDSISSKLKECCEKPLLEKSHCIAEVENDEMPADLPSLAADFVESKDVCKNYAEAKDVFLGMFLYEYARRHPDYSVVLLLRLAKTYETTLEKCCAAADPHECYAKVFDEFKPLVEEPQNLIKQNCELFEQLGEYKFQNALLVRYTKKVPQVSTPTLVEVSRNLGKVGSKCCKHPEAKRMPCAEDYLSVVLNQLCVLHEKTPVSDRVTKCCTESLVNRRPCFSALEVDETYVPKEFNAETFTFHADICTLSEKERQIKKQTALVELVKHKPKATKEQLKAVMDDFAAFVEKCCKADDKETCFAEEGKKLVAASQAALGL

Structure (SMILES)	Activity (Albumin)	CHI [1]	Papp at 5 h [2]	Papp B→A at 2 h, 10 µM [4]	efflux ratio at 2 h, 10 µM [5]	Papp A→B at 2 h, 10 µM [6]	further results
CC1(C)C(=O)N(c2ccc(C#N)c(C(F)(F)F)c2)C(=S)N1c1ccc(O)cc1	> 5%	5	4.6 ×10⁻⁶ cm/s	–	–	–	–
OC12CC3CC(CC(C3)C1)C2	> 5%	7.9	–	–	–	–	Activity [3]: 18%
Cc1ncsc1-c1ccc(CNC(=O)[C@@H]2C[C@@H](O)CN2C(=O)[C@@H](NC(=O)COCCCOCC(F)(F)C(F)(F)COc2ccc(N3C(=S)N(c4ccc(C#N)c(C(F)(F)F)c4)C(=O)C3(C)C)cc2)C(C)(C)C)cc1	7%	6.1	< 1 ×10⁻⁶ cm/s	0.33 ×10⁻⁶ cm/s	> 3	0.33 ×10⁻⁶ cm/s	–
O=C1CCC(N2C(=O)c3cccc(O)c3C2=O)C(=O)N1 (stereo not drawn)	> 5%	0.4	2 ×10⁻⁶ cm/s	–	–	–	Activity [3]: 23%
Cc1ncsc1-c1ccc(CNC(=O)[C@@H]2C[C@@H](O)CN2C(=O)[C@@H](NC(=O)COCCCOCCCCCOc2ccc(N3C(=S)N(c4ccc(C#N)c(C(F)(F)F)c4)C(=O)C3(C)C)cc2)C(C)(C)C)cc1	9%	6.3	< 1 ×10⁻⁶ cm/s	0.24 ×10⁻⁶ cm/s	0.7	0.35 ×10⁻⁶ cm/s	–
Cc1ncsc1-c1ccc(CNC(=O)[C@@H]2C[C@@H](O)CN2C(=O)[C@@H](NC(=O)COCCCCCOc2ccc(C(=O)N[C@H]3C(C)(C)[C@H](Oc4ccc(C#N)c(C(F)(F)F)c4)C3(C)C)cc2)C(C)(C)C)cc1	7%	6.7	< 1 ×10⁻⁶ cm/s	–	–	–	–
CC1(C)C(=O)N(c2ccc(C#N)c(C(F)(F)F)c2)C(=S)N1c1ccc(OCCOCCOCCOCCOC23CC4CC(CC(C4)C2)C3)cc1	–	–	< 1 ×10⁻⁶ cm/s	0.22 ×10⁻⁶ cm/s	1.5	0.15 ×10⁻⁶ cm/s	–
O=C1CC[C@H](N2Cc3c(O)cccc3C2=O)C(=O)N1	> 5%	0.2	–	–	–	–	–
N#Cc1ccc(N2CCC[C@@H]2C(O)COCCOCCOCCOCCOC23CC4CC(CC(C4)C2)C3)cc1C(F)(F)F (stereo partly drawn)	–	–	2.3 ×10⁻⁶ cm/s	–	–	–	–
CC(O)(COc1ccc(OCCOCCOCCOCCOc2cccc3c2CN([C@H]2CCC(=O)NC2=O)C3=O)cc1)C(=O)Nc1ccc(C#N)c(C(F)(F)F)c1 (stereo partly drawn)	–	–	0.4 ×10⁻⁶ cm/s	–	–	–	–
CN1C(=O)N(c2ccc(C#N)c(C(F)(F)F)c2)C(=O)C1(C)c1ccc(O)cc1 (stereo not drawn)	> 5%	4.4	8.3 ×10⁻⁶ cm/s	–	–	–	–
CC1(C)C(=O)N(c2ccc(C#N)c(C(F)(F)F)c2)C(=S)N1c1ccc(OCCOCCOCCOCCOc2cccc3c2CN([C@H]2CCC(=O)NC2=O)C3=O)cc1	–	–	–	–	–	–	%max [7]: 33%; DC50 [8]: 10 nM
CC(O)(COc1ccc(O)cc1)C(=O)Nc1ccc(C#N)c(C(F)(F)F)c1 (stereo not drawn)	> 5%	4	1.4 ×10⁻⁶ cm/s	–	–	–	Activity [3]: 23%
CC1(C)C(=O)N(c2ccc(C#N)c(C(F)(F)F)c2)C(=S)N1c1ccc(OCCOCCOCCOCCOc2cccc3c2C(=O)N(C2CCC(=O)NC2=O)C3=O)cc1 (stereo not drawn)	–	–	< 1 ×10⁻⁶ cm/s	14.1 ×10⁻⁶ cm/s	8.4	1.7 ×10⁻⁶ cm/s	Activity [8]: inactive
CN1C(=O)N(c2ccc(C#N)c(C(F)(F)F)c2)C(=O)C1(C)c1ccc(OCCOCCOCCOCCOc2cccc3c2CN([C@H]2CCC(=O)NC2=O)C3=O)cc1 (stereo partly drawn)	–	–	0.3 ×10⁻⁶ cm/s	–	–	–	–
Cc1ncsc1-c1ccc(CNC(=O)[C@@H]2C[C@@H](O)CN2C(=O)[C@@H](NC(=O)COCC(F)(F)C(F)(F)C(F)(F)COCCCOc2ccc(N3C(=S)N(c4ccc(C#N)c(C(F)(F)F)c4)C(=O)C3(C)C)cc2)C(C)(C)C)cc1	7%	6.3	< 1 ×10⁻⁶ cm/s	< 0.79 ×10⁻⁶ cm/s	< 3	0.26 ×10⁻⁶ cm/s	–
N#Cc1ccc(N2CCC[C@@H]2C(O)CO)cc1C(F)(F)F (stereo partly drawn)	> 5%	–	13.3 ×10⁻⁶ cm/s	–	–	–	–
Cc1ncsc1-c1ccc(CNC(=O)[C@@H]2C[C@@H](O)CN2C(=O)[C@@H](NC(=O)COCC(F)(F)COc2ccc(-c3ccc(N4C(=S)N(c5ccc(C#N)c(C(F)(F)F)c5)C(=O)C4(C)C)cc3)cc2)C(C)(C)C)cc1	6%	6.1	< 1 ×10⁻⁶ cm/s	–	–	–	–
Cc1ncsc1-c1ccc(CNC(=O)[C@@H]2C[C@@H](O)CN2C(=O)[C@@H](NC(=O)COCCCOCCCCOc2ccc(N3C(=S)N(c4ccc(C#N)c(C(F)(F)F)c4)C(=O)C3(C)C)cc2)C(C)(C)C)cc1	10%	6	< 1 ×10⁻⁶ cm/s	1.4 ×10⁻⁶ cm/s	> 0.5	< 27 ×10⁻⁶ cm/s	–
CC(O)(COc1ccc(OCCOCCOCCOCCOc2cccc3c2C(=O)N(C2CCC(=O)NC2=O)C3=O)cc1)C(=O)Nc1ccc(C#N)c(C(F)(F)F)c1 (stereo not drawn)	–	–	0.3 ×10⁻⁶ cm/s	–	–	–	–
Cc1ncsc1-c1ccc(CNC(=O)[C@@H]2C[C@@H](O)CN2C(=O)[C@@H](NC(=O)CCOCCOCCOCCOc2ccc(N3C(=S)N(c4ccc(C#N)c(C(F)(F)F)c4)C(=O)C3(C)C)cc2)C(C)(C)C)cc1	11%	5.1	< 1 ×10⁻⁶ cm/s	2.6 ×10⁻⁶ cm/s	> 12	< 0.69 ×10⁻⁶ cm/s	–
Cc1ncsc1-c1ccc(CNC(=O)[C@@H]2C[C@@H](O)CN2C(=O)[C@@H](NC(=O)CCOCCOCCOc2ccc(C(=O)N[C@H]3C(C)(C)[C@H](Oc4ccc(C#N)c(C(F)(F)F)c4)C3(C)C)cc2)C(C)(C)C)cc1	8%	5.8	< 1 ×10⁻⁶ cm/s	–	–	–	–
Cc1ncsc1-c1ccc(CNC(=O)[C@@H]2C[C@@H](O)CN2C(=O)[C@@H](NC(=O)COCCCOc2ccc(-c3ccc(N4C(=S)N(c5ccc(C#N)c(C(F)(F)F)c5)C(=O)C4(C)C)cc3)cc2)C(C)(C)C)cc1	7%	6.2	< 1 ×10⁻⁶ cm/s	–	–	–	–
